In ChEMBL document CHEMBL1157912, “Impact of nature and length of linker incorporated in agonists on toll-like receptor 9-mediated immune responses” (J Med Chem, 2010) one finds Activity data, which are given here for three molecules.

In experiment [1] the target is T1, Toll-like receptor 9 (Homo sapiens) (UniProt Q9NR96).
T1 sequence (whole entry): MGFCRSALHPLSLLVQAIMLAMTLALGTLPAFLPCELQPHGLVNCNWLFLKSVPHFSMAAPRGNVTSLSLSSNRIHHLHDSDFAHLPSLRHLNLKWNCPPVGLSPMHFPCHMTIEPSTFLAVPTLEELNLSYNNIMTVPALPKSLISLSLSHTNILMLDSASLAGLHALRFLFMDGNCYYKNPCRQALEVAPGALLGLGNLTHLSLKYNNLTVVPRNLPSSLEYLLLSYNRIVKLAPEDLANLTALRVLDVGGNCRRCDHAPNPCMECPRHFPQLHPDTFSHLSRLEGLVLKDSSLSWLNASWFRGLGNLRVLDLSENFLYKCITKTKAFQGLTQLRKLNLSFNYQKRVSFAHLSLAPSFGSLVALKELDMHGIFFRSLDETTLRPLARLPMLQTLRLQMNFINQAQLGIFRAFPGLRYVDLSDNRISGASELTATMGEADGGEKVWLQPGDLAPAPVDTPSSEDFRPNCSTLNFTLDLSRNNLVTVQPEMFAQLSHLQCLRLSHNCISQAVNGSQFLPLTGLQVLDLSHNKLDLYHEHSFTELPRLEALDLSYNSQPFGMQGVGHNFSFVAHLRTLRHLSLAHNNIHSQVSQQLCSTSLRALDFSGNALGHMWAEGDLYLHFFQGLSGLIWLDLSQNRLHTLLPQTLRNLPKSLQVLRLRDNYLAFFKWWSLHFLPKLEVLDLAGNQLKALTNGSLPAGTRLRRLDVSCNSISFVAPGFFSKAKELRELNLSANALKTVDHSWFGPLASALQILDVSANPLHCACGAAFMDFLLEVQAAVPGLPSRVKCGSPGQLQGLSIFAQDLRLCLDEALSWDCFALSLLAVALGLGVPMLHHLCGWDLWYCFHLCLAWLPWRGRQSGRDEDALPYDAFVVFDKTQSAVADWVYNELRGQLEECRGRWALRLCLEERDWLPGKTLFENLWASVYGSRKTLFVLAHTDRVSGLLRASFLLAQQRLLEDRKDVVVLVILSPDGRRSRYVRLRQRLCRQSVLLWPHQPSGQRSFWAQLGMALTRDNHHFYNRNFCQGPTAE
The experiment can be described thus: Induction of TLR9-mediated immune stimulation in human PBMC assessed as IL1Ralpha production at 2 ug/ml after 24 hrs by luminex multiplex assay (RVb = 0.12 +/- 0.03 ng/ml).

Experiment [2] has as its target T1, Toll-like receptor 9 (Homo sapiens). The experiment can be described thus: Induction of TLR9-mediated immune stimulation in human PBMC assessed as IL6 production at 2 ug/ml after 24 hrs by luminex multiplex assay (RVb = 0.01 ng/ml).
For experiment [3] the target is unchanged. Put plainly: Induction of TLR9-mediated human B cell proliferation assessed as [3H]thymidine uptake after 56 hrs by scintillation counting. Summed up:
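B cells were purified from human PBMCs (healthy volunteers), about 1 × 10⁵ cells, and stimulated with various agonist concentrations for 56 h. Cells were then pulsed with 0.75 μCi [³H]-thymidine and harvested 16 h later. Incorporation was counted by scintillation and reported as cpm.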

Experiment [4] has the same target. The experiment can be described thus: Induction of TLR9-mediated immune stimulation in human PBMC assessed as IL2R production at 2 ug/ml after 24 hrs by luminex multiplex assay (RVb = 0.02 +/- 0.01 ng/ml).

Consider `Cc1cn([C@H]2C[C@H](OCC[C@H](O)COP(=O)(S)O[C@H]3C[C@H](n4cc(C)c(=O)[nH]c4=O)O[C@@H]3COP(=O)(S)O[C@H]3[C@@H](O)[C@H](n4ccc(N)nc4=O)O[C@@H]3COP(=O)(S)O[C@H]3C[C@H](n4cc(C)c(=O)[nH]c4=O)O[C@@H]3COP(=O)(S)O[C@H]3C[C@H](n4cc(C)c(=O)[nH]c4=O)O[C@@H]3COP(=O)(S)O[C@H]3C[C@H](n4ccc5c(=O)[nH]c(N)nc54)O[C@@H]3COP(=O)(S)O[C@H]3[C@@H](O)[C@H](n4ccc(N)nc4=O)O[C@@H]3COP(=O)(S)O[C@H]3C[C@H](n4cc(C)c(=O)[nH]c4=O)O[C@@H]3COP(=O)(S)O[C@H]3[C@@H](O)[C@H](n4cnc5c(=O)[nH]c(N)nc54)O[C@@H]3COP(=O)(S)O[C@H]3C[C@H](n4cc(C)c(=O)[nH]c4=O)O[C@@H]3COP(=O)(S)O[C@H]3[C@@H](O)[C@H](n4ccc(N)nc4=O)O[C@@H]3COP(=O)(S)O[C@H]3C[C@H](n4cc(C)c(=O)[nH]c4=O)O[C@@H]3CO)[C@@H](COP(=O)(S)O[C@H]3[C@@H](O)[C@H](n4ccc(N)nc4=O)O[C@@H]3COP(=O)(S)O[C@H]3C[C@H](n4cc(C)c(=O)[nH]c4=O)O[C@@H]3COP(=O)(S)O[C@H]3C[C@H](n4cc(C)c(=O)[nH]c4=O)O[C@@H]3COP(=O)(S)O[C@H]3C[C@H](n4ccc5c(=O)[nH]c(N)nc54)O[C@@H]3COP(=O)(S)O[C@H]3[C@@H](O)[C@H](n4ccc(N)nc4=O)O[C@@H]3COP(=O)(S)O[C@H]3C[C@H](n4cc(C)c(=O)[nH]c4=O)O[C@@H]3COP(=O)(S)O[C@H]3[C@@H](O)[C@H](n4cnc5c(=O)[nH]c(N)nc54)O[C@@H]3COP(=O)(S)O[C@H]3C[C@H](n4cc(C)c(=O)[nH]c4=O)O[C@@H]3COP(=O)(S)O[C@H]3[C@@H](O)[C@H](n4ccc(N)nc4=O)O[C@@H]3COP(=O)(S)O[C@H]3C[C@H](n4cc(C)c(=O)[nH]c4=O)O[C@@H]3CO)O2)c(=O)[nH]c1=O` (some centres not stated), for which the Activity in experiment [1] was 16.4 ng/mL; in experiment [2], 0.54 ng/mL; in experiment [3] it was “Dose-dependent effect”; in experiment [4], 0.09 ng/mL.

Regarding `Cc1cn([C@H]2C[C@H](OCCOCCOCCOCCOCCOCCOP(=O)(S)O[C@H]3C[C@H](n4cc(C)c(=O)[nH]c4=O)O[C@@H]3COP(=O)(S)O[C@H]3[C@@H](O)[C@H](n4ccc(N)nc4=O)O[C@@H]3COP(=O)(S)O[C@H]3C[C@H](n4cc(C)c(=O)[nH]c4=O)O[C@@H]3COP(=O)(S)O[C@H]3C[C@H](n4cc(C)c(=O)[nH]c4=O)O[C@@H]3COP(=O)(S)O[C@H]3C[C@H](n4ccc5c(=O)[nH]c(N)nc54)O[C@@H]3COP(=O)(S)O[C@H]3[C@@H](O)[C@H](n4ccc(N)nc4=O)O[C@@H]3COP(=O)(S)O[C@H]3C[C@H](n4cc(C)c(=O)[nH]c4=O)O[C@@H]3COP(=O)(S)O[C@H]3[C@@H](O)[C@H](n4cnc5c(=O)[nH]c(N)nc54)O[C@@H]3COP(=O)(S)O[C@H]3C[C@H](n4cc(C)c(=O)[nH]c4=O)O[C@@H]3COP(=O)(S)O[C@H]3[C@@H](O)[C@H](n4ccc(N)nc4=O)O[C@@H]3COP(=O)(S)O[C@H]3C[C@H](n4cc(C)c(=O)[nH]c4=O)O[C@@H]3CO)[C@@H](COP(=O)(S)O[C@H]3[C@@H](O)[C@H](n4ccc(N)nc4=O)O[C@@H]3COP(=O)(S)O[C@H]3C[C@H](n4cc(C)c(=O)[nH]c4=O)O[C@@H]3COP(=O)(S)O[C@H]3C[C@H](n4cc(C)c(=O)[nH]c4=O)O[C@@H]3COP(=O)(S)O[C@H]3C[C@H](n4ccc5c(=O)[nH]c(N)nc54)O[C@@H]3COP(=O)(S)O[C@H]3[C@@H](O)[C@H](n4ccc(N)nc4=O)O[C@@H]3COP(=O)(S)O[C@H]3C[C@H](n4cc(C)c(=O)[nH]c4=O)O[C@@H]3COP(=O)(S)O[C@H]3[C@@H](O)[C@H](n4cnc5c(=O)[nH]c(N)nc54)O[C@@H]3COP(=O)(S)O[C@H]3C[C@H](n4cc(C)c(=O)[nH]c4=O)O[C@@H]3COP(=O)(S)O[C@H]3[C@@H](O)[C@H](n4ccc(N)nc4=O)O[C@@H]3COP(=O)(S)O[C@H]3C[C@H](n4cc(C)c(=O)[nH]c4=O)O[C@@H]3CO)O2)c(=O)[nH]c1=O` (some centres not stated), the Activity in experiment [1] is 10.7 ng/mL; in experiment [2], 0.16 ng/mL; in experiment [3], “Dose-dependent effect”; in experiment [4] it was 0.11 ng/mL.

Turning to `Cc1cn([C@H]2C[C@H](O[C@@H]3C[C@@H](O)C[C@@H](OP(=O)(S)O[C@H]4C[C@H](n5cc(C)c(=O)[nH]c5=O)O[C@@H]4COP(=O)(S)O[C@H]4[C@@H](O)[C@H](n5ccc(N)nc5=O)O[C@@H]4COP(=O)(S)O[C@H]4C[C@H](n5cc(C)c(=O)[nH]c5=O)O[C@@H]4COP(=O)(S)O[C@H]4C[C@H](n5cc(C)c(=O)[nH]c5=O)O[C@@H]4COP(=O)(S)O[C@H]4C[C@H](n5ccc6c(=O)[nH]c(N)nc65)O[C@@H]4COP(=O)(S)O[C@H]4[C@@H](O)[C@H](n5ccc(N)nc5=O)O[C@@H]4COP(=O)(S)O[C@H]4C[C@H](n5cc(C)c(=O)[nH]c5=O)O[C@@H]4COP(=O)(S)O[C@H]4[C@@H](O)[C@H](n5cnc6c(=O)[nH]c(N)nc65)O[C@@H]4COP(=O)(S)O[C@H]4C[C@H](n5cc(C)c(=O)[nH]c5=O)O[C@@H]4COP(=O)(S)O[C@H]4[C@@H](O)[C@H](n5ccc(N)nc5=O)O[C@@H]4COP(=O)(S)O[C@H]4C[C@H](n5cc(C)c(=O)[nH]c5=O)O[C@@H]4CO)C3)[C@@H](COP(=O)(S)O[C@H]3[C@@H](O)[C@H](n4ccc(N)nc4=O)O[C@@H]3COP(=O)(S)O[C@H]3C[C@H](n4cc(C)c(=O)[nH]c4=O)O[C@@H]3COP(=O)(S)O[C@H]3C[C@H](n4cc(C)c(=O)[nH]c4=O)O[C@@H]3COP(=O)(S)O[C@H]3C[C@H](n4ccc5c(=O)[nH]c(N)nc54)O[C@@H]3COP(=O)(S)O[C@H]3[C@@H](O)[C@H](n4ccc(N)nc4=O)O[C@@H]3COP(=O)(S)O[C@H]3C[C@H](n4cc(C)c(=O)[nH]c4=O)O[C@@H]3COP(=O)(S)O[C@H]3[C@@H](O)[C@H](n4cnc5c(=O)[nH]c(N)nc54)O[C@@H]3COP(=O)(S)O[C@H]3C[C@H](n4cc(C)c(=O)[nH]c4=O)O[C@@H]3COP(=O)(S)O[C@H]3[C@@H](O)[C@H](n4ccc(N)nc4=O)O[C@@H]3COP(=O)(S)O[C@H]3C[C@H](n4cc(C)c(=O)[nH]c4=O)O[C@@H]3CO)O2)c(=O)[nH]c1=O` (some centres not stated), the Activity is 14.2 ng/mL in experiment [1], 0.3 ng/mL in experiment [2], “Dose-dependent effect” in experiment [3] and 0.02 ng/mL in experiment [4].
